Data set [1] in a line: Inhibition of human recombinant carbonic anhydrase 7 C183S/C217S mutant using carbon-dioxide as substrate preincubated for 10 mins prior to substrate addition by […]. Put shortly:
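Stopped-flow CO2 hydration by Khalifah's method: 0.2 mM phenol red read at 557 nm, 10 mM HEPES pH 7.5, 0.1 M Na2SO4, CO2 1.7–17 mM, initial rates over 10–100 s. Enzyme preincubated 10 min at room temperature with at least 7 inhibitor concentrations, from 10 mM DMSO-water stock diluted down to 1 nM. Triplicates; Ki by non-linear least-squares fitting.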

Data set [2] in a line: Inhibition of human recombinant carbonic anhydrase 7 C183S/C217S mutant hydrolysis activity using 4-nitrophenyl acetate as substrate preincubated for 10 mins prior to substrate addition by […]. Put shortly: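 Esterase assay with 4-nitrophenyl acetate dissolved in acetonitrile (final MeCN 5%). Buffer: 10 mM HEPES/10 mM Tris pH 7.4 with 0.1 M Na2SO4; enzyme 0.10–5.0 µM. […] Spontaneous hydrolysis subtracted.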
For orientation: Flow cytometry measures light scatter and fluorescence of single cells or particles in a stream.

Data set [3] is described as follows: Inhibition of human recombinant carbonic anhydrase 7 C183S/C217S mutant phosphatase activity using 4-nitrophenyl phosphate as substrate preincubated for 10 mins prior to substrate addition by […]. Put shortly: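 Phosphatase assay with 4-nitrophenyl phosphate at 0.08–5 mM, 25 °C, 4-nitrophenol release read at 405 nm. Buffer: 10 mM HEPES/10 mM Tris pH 7.4 with 0.1 M Na2SO4. Spontaneous hydrolysis subtracted.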

For data set [4], the species on record is Homo sapiens. The experiment in a line: Activity of human recombinant carbonic anhydrase 7 C183S/C217S mutant.
The species entered for data set [5] is Homo sapiens. Put plainly: Ratio of Kcat to Km for human recombinant carbonic anhydrase 7 C183S/C217S mutant.
Substrate in data set [6]: CC(=O)Oc1ccc([N+](=O)[O-])cc1
The experiment in a line: (§1) Activity of human recombinant carbonic anhydrase 7.

Substrate in data set [7]: O=[N+]([O-])c1ccc(OP(=O)(O)O)cc1
The description is as §1.

Substrate in data set [8]: CC(=O)Oc1ccc([N+](=O)[O-])cc1
The experiment in a line: (§2) Activity of S-glutathionylated form of human recombinant carbonic anhydrase 7.

Substrate in data set [9]: O=[N+]([O-])c1ccc(OP(=O)(O)O)cc1
The data set is described as §2.

Substrate in data set [10]: O=[N+]([O-])c1ccc(OP(=O)(O)O)cc1
Put plainly: Ratio of Kcat to Km for human recombinant carbonic anhydrase 7.

Substrate in data set [11]: O=[N+]([O-])c1ccc(OP(=O)(O)O)cc1
The experiment in a line: Ratio of Kcat to Km for S-glutathionylated form of human recombinant carbonic anhydrase 7.

Substrate in data set [12]: CC(=O)Oc1ccc([N+](=O)[O-])cc1
Put plainly: (§3) Activity of human recombinant carbonic anhydrase 3.

Substrate in data set [13]: O=[N+]([O-])c1ccc(OP(=O)(O)O)cc1
The description is as §3.

Substrate in data set [14]: CC(=O)Oc1ccc([N+](=O)[O-])cc1
Put plainly: (§4) Ratio of Kcat to Km for human recombinant carbonic anhydrase 3.

Substrate in data set [15]: O=[N+]([O-])c1ccc(OP(=O)(O)O)cc1
The data set is described as §4.

Experimental findings from ChEMBL document CHEMBL1949606, “Carbonic anhydrase VII is S-glutathionylated without loss of catalytic activity and affinity for sulfonamide inhibitors” (Bioorg Med Chem Lett, 2012) are described below.

With `CC(=O)Nc1nnc(S(N)(=O)=O)s1` [ACETAZOLAMIDE], the Ki (as a rule, the dissociation constant of the complex between target and ligand, obtained from inhibition or displacement) in data set [1] is 3 nM. For the same molecule, the IC50 (in general, the concentration that inhibits the measured activity by half) in data set [2] stood at 170 nM; in [3], 2910 nM.

For the molecule `CC(=O)Oc1ccc([N+](=O)[O-])cc1`, the Km (in general, the concentration of substrate that gives half-maximal velocity) in the data set listed under Homo sapiens [4] turned out to be 1060 µM.

Take `O=[N+]([O-])c1ccc(OP(=O)(O)O)cc1`: in the data set filed under Homo sapiens [4], the Km was 2210 µM. In the data set filed under Homo sapiens [5], the kcat/Km is 3.03 ×10⁴ /M/s.

B1: Carbonic anhydrase 7 (Homo sapiens), P43166 (protein)
chain: MTGHHGWGYGQDDGPSHWHKLYPIAQGDRQSPINIISSQAVYSPSLQPLELSYEACMSLSITNNGHSVQVDFNDSDDRTVVTGGPLEGPYRLKQFHFHWGKKHDVGSEHTVDGKSFPSELHLVHWNAKKYSTFGEAASAPDGLAVVGVFLETGDEHPSMNRLTDALYMVRFKGTKAQFSCFNPKCLLPASRHYWTYPGSLTTPPLSESVTWIVLREPICISERQMGKFRSLLFTSEDDERIHMVNNFRPPQPLKGRVVKASFRA
On to B1, for which the Km is 750 µM in [6], 1430 µM in [7], 500 µM in data set [8] and 970 µM in data set [9]. Besides, the kcat/Km in data set [10] stood at 2.89 ×10⁴ /M/s; in data set [11], 3.04 ×10⁴ /M/s.

B2: Carbonic anhydrase 3 (Homo sapiens), P07451 (protein)
chain: MAKEWGYASHNGPDHWHELFPNAKGENQSPVELHTKDIRHDPSLQPWSVSYDGGSAKTILNNGKTCRVVFDDTYDRSMLRGGPLPGPYRLRQFHLHWGSSDDHGSEHTVDGVKYAAELHLVHWNPKYNTFKEALKQRDGIAVIGIFLKIGHENGEFQIFLDALDKIKTKGKEAPFTKFDPSCLFPACRDYWTYQGSFTTPPCEECIVWLLLKEPMTVSSDQMAKLRSLLSSAENEPPVPLVSNWRPPQPINNRVVRASFK
Turning to B2, the Km was 1230 µM in [12] and 1340 µM in [13]. For the same molecule, the kcat/Km in data set [14] came out at 139 M⁻¹ s⁻¹; in data set [15], 45.3 M⁻¹ s⁻¹.
